Most compounds without a hit are left out; they make up all but 2.2% or so of the library.
T cruzi inh – blocks replication of Trypanosoma cruzi; T. cruzi beta-gal in NIH3T3, luminescence, 90 h; inhibition, % (test concentration not listed); actives 1.4% (n = 300,000); AID 1885;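 active = mean inhibition across valid replicates above about 55%, limit read from the data; inconclusive = mean below that limit but half or more replicates reach it; inactive = mean below it, under half of replicates reach it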;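 also: signal also drops with host cell toxicity which is not excluded here; 0% = plate median of DMSO wells and 100% = zero luminescence signal; higher percent means less beta-gal luminescence so fewer parasites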
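Assay system: NIH/3T3 fibroblasts plus reporter T. cruzi. Amount: NIH/3T3 cells, 5,000 per well. Buffer or medium: DMEM, 2% fetal bovine serum. Doses: compound pinned at 50 nL/well, DMSO. Schedule: ≥90 h infection period, 3 h prior cell attachment. Signal: luminescent β-galactosidase signal after 60 min lysis. Read-out: parasite load inhibition, %.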
Efflux pump mplx – inhibitors of Candida antifungal efflux pumps expressed in yeast. inhibition, % at 10 µM. actives 0.44% (n = 330,000). S. cerevisiae Candida pump triplex, Nile Red efflux;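 active = plate passing quality check with inhibition over a set limit, or well fluorescence over plate mean plus 4 SD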;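 also: Nile Red retained in pooled yeast measured as flow cytometry median fluorescence; 0% = buffer negative control and 100% = Enniatin B positive control; higher means more Nile Red kept so more efflux inhibition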
PolyA inh – blocks polyadenylation in yeast reporter cells | S. cerevisiae SKY197-pL101 polyadenylation reporter, beta-gal luminescence; efflux-impaired pdr1/pdr3 knockout yeast; score 100 = 6 SD above DMSO | activity score, % at 12 µM | actives 0.02% (n = 300,000) | AID 1875;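 active = lowest replicate activity score at least 50, where 100 means six control SD above control mean; inconclusive = lowest score under 50 but half or more replicates reach 50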;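 also: yeast exposed to compound for 9 h at 30 °C; higher score means more reporter readthrough which indicates perturbed polyadenylation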
HDAC3 inh – human HDAC3 inhibition; actives 0.15% (n = 320,000); AID 2718; inhibition, % at 8.3 µM; recombinant HDAC3, fluorogenic peptide/trypsin coupled, fluorescence; O15379; in the data active = inhibition above about 26%, passing the limit was not always enough; inconclusive = no clear call, values can overlap the other calls
Target sequence (O15379 whole entry, looked up): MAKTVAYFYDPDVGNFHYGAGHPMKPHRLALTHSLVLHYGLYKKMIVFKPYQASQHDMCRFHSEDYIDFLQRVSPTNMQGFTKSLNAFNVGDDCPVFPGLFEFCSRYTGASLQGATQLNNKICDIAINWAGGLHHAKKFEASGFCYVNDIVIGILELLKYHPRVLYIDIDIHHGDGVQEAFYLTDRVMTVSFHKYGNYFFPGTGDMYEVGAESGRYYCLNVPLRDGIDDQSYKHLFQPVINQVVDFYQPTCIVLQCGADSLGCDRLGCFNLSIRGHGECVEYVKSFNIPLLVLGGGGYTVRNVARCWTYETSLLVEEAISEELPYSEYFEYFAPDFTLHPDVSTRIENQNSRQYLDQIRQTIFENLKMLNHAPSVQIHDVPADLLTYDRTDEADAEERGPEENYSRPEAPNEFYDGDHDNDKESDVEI
AI-2 QS modul – modulators of Vibrio harveyi AI-2 quorum sensing system; AID 2094; activity change, % at 7.5 µM; actives 0.4% (n = 300,000); Vibrio harveyi JMH597 AI-2 luminescence/OD600 ratio, 9 h; active compounds read low; strain lacks LuxN and CqsS sensors; 0 = neutral-control median; in the data active = activity change below about -75%, passing the limit was not always enough; inconclusive = no clear call, values can overlap the other calls;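 also: luminescence divided by OD600 gain over 9 h not by final OD600 alone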
JMH597 growth – retest Vibrio harveyi JMH597 growth inhibition. growth inhibition, % at 7.5 µM. shares compounds with AI-2 QS modul. OD600 absorbance, 9 h; lacks LuxN and CqsS sensors. AID 2726. actives 1% (n = 750);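 active = every replicate shows growth inhibition above 50%; inconclusive = at least half, but not all, replicates pass that cutoff; inactive = fewer than half of replicates pass it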
BB721 lum counter – retest counter-screen: BB721 constitutive quorum sensing luminescence decrease | shares compounds with AI-2 QS modul | Vibrio harveyi BB721 luminescence, 9 h | inhibition, % at 7.5 µM | actives 95% (n = 750);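 active = inhibition above about 80% in every replicate, not just on average, limit read from the data; inconclusive = at least half of replicates past the limit, but not all; inactive = fewer than half of replicates past the limit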
BB721 growth – retest Vibrio harveyi BB721 growth inhibition | AID 2728 | growth inhibition, % at 7.5 µM | OD600 absorbance, 9 h | actives 3% (n = 750) | shares compounds with AI-2 QS modul;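 active = every replicate shows growth inhibition above 50%; inconclusive = at least half but not all replicates above 50% inhibition; inactive = under half of replicates above 50% inhibition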
AI-2 QS JMH597 – Vibrio harveyi AI-2 signaling luminescence modulation – JMH597 strain, confirmation; shares compounds with AI-2 QS modul; AID 2736; Vibrio harveyi JMH597 AI-2 quorum sensing luminescence, 9 h; luxN and CqsS knockout, AI-2 only; actives 97% (n = 750); inhibition, % at 7.5 µM;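 active = every replicate shows more than 75% inhibition of signal versus neutral control wells; inconclusive = half to three quarters of replicates exceed 75% inhibition; inactive = fewer than half of replicates exceed 75% inhibition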
Numbers without * were called inactive; ? = inconclusive; / = no result given.

SMILES	T cruzi inh	Efflux pump mplx	PolyA inh	HDAC3 inh	AI-2 QS modul	JMH597 growth	BB721 lum counter	BB721 growth	AI-2 QS JMH597
O=C(Nc1ccc(Cl)c(Cl)c1)c1ccc(Cl)c(Cl)c1	20.3	-1.0	-15.7	/	5.2	/	/	/	/
Cc1cccc(NC(=O)CCN2C(=O)c3ccccc3C2=O)c1	-7.8	0.0	-10.2	2.4	?	-4.8	88.4*	1.4	91.6*
COc1ccc([N+](=O)[O-])cc1NC(=O)c1cn(-c2ccc(C)c(C)c2)c(=O)c2ccccc12	-3.1	-0.1	9.1	-1.9	13.6	/	/	/	/
O=C(c1ccccc1F)N(Cc1cccnc1)Cc1cc2cc3c(cc2[nH]c1=O)OCCO3	2.3	-0.2	7.6	5.3	-1.8	/	/	/	/
Cc1ccc(NC(=O)CCN2CCN(C/C=C/c3ccccc3)CC2)cc1	/	0.0	/	-2.6	/	/	/	/	/
O=C(NCc1ccc2c(c1)OCO2)Nc1ccc2nsnc2c1	-0.9	0.0	-5.4	1.6	-84.8*	79.0*	97.3*	3.0	99.4*
Cn1ccc(C(=O)OCC(=O)Nc2ccccc2Cl)n1	0.0	/	1.7	/	17.3	/	/	/	/
COc1cc(C2C(C(C)=O)=C(O)C(=O)N2Cc2ccccc2)ccc1O (configuration not stated)	4.0	0.2	-7.0	1.4	10.8	/	/	/	/
CCC(CC)C(=O)N1N=C(c2ccc(NS(C)(=O)=O)cc2)CC1c1ccc(C)cc1 (configuration not stated)	6.5	0.1	2.5	-24.6	26.5	/	/	/	/
Fc1ccc(-n2cc(-c3ccccc3)[n+]3c2SCC3)cc1	3.7	-0.1	18.2	-1.0	4.1	/	/	/	/
COc1cccc(CN2CCN(Cc3ccc(O)cc3)CC2CCO)c1 (configuration not stated)	-12.7	-0.1	2.1	12.8	8.3	/	/	/	/
CSc1ccc(S(=O)(=O)N2CCC(C(=O)NCc3ccco3)CC2)cc1	9.8	0.1	-15.9	0.6	-90.3*	30.1	74.8	-19.3	99.6*
N/C(=N\OC(=O)CC1CCCCC1)c1cccc(Br)c1	-4.5	0.1	-9.5	4.5	-80.3*	21.5	95.7*	28.3	96.4*
CCn1cc(C(=O)NCc2cccc(C(F)(F)F)c2)c(=O)c2ccc(C)nc21	-16.4	0.2	15.4	9.6	45.9	/	/	/	/
COC(=O)C1=C(C)NC(C)=C(C(=O)OC)C1C(=O)OC(C)C(=O)c1ccccc1 (configuration not stated)	-4.0	-0.2	-20.8	2.8	41.9	/	/	/	/
CCCOc1ccc(N2C(=O)CC(SCCN)C2=O)cc1 (configuration not stated)	-9.1	-0.2	2.2	-10.3	-87.4*	17.8	94.6*	15.6	96.4*
Nc1cccc(C(=O)Nc2cccc3ncccc23)c1	-2.7	0.1	8.2	-2.0	?	1.9	4.5	16.9	-3.3
Cc1sc(NC(=O)c2ccco2)c(C(Nc2ccccn2)c2ccccc2)c1C (configuration not stated)	-9.6	-0.1	-3.1	3.7	19.3	/	/	/	/
COC(=O)c1cn(NC(=O)Cc2ccccc2Br)c(=O)c2ccccc12	-3.9	-0.1	-6.3	-5.2	39.4	/	/	/	/
Clc1ccc(OCCn2cnc(Cl)c2Cl)cc1	11.6	0.3	18.3	3.2	-83.9*	10.8	88.3*	-329.8	92.4*
Clc1ccc(-c2noc(COc3ccccc3)n2)cc1	2.7	-0.1	13.1	-11.4	?	1.2	86.1*	15.2	93.7*
COc1ccc(S(=O)(=O)n2cccc2)cc1	14.7	0.0	-4.8	-2.0	?	23.8	96.0*	-23.9	99.4*
Cc1cc(NC(=O)COc2ccccc2C(N)=O)no1	/	0.1	/	2.3	/	/	/	/	/
C=CCNC(=O)NC(=O)CN1C(=O)NC(c2ccccc2)(c2ccccc2)C1=O	1.1	0.1	-4.2	12.0	-84.9*	-4.0	93.6*	-9.4	95.7*
O=C(COC(=O)c1ccc([N+](=O)[O-])o1)Nc1ccc2c(c1)OCO2	/	0.0	/	2.6	/	/	/	/	/
COc1ccc(/C=N/NC(=O)Cn2cnc3ccccc3c2=O)cc1OC	-13.7	0.2	13.3	8.2	-91.4*	-6.3	96.8*	-11.6	97.5*
